Hits are enriched below; roughly 5.8% of the tested compounds scored in any of these assays.
14-3-3 Bad inh = disrupts binding of bovine 14-3-3 zeta to phospho-Bad peptide. P63103. TR-FRET 14-3-3zeta/Dy647-pBad peptide displacement, 1 h. inhibition, % at 21.7 µM. 220,000 tested, 0.71% active;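 active = inhibition above about 70%, limit read from the data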
WT yeast gro inh = growth inhibition of WT yeast, mitochondrial fusion screen | inhibition, % at 10 µM | AID 1362 | mitochondrial fusion phenotypic screen, WT strain | 190,000 tested, 2.1% active; in the data active = inhibition above about 58%; tested in S. cerevisiae
RBBP9 inhibitor = human RBBP9 hydrolase inhibition. O75884. recombinant RBBP9, FP-Rh probe fluorescence polarization. inhibition, % at 7.94 µM. 220,000 tested, 0.2% active. AID 1515;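 active = inhibition above the campaign mean of all tested compounds plus 3 SD, cut at about 14% in these data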
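Measured by: FP readout at 525/598 nm; material: recombinant human RBBP9; also added: Serine-hydrolase probe FP-Rh, 375 nM pre-mixing; medium: Tris buffer pH 8.0, NaCl, Pluronic; replication: one well per compound; doses: one concentration, 7.94 µM nominal, 0.794% DMSO; timing: preincubation 30 min plus labeling 45 min at 25 °C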
KCC2 mod = modulators of human KCC2 chloride dependent transport. Q9H2X9. KCC2 cells, thallium flux FluoZin-2 fluorescence. B-score of Tl+ flux slope (higher = more flux/activation; lower = inhibition) at 10 µM. 190,000 tested, 2.2% active;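 active = thallium flux slope and its plate-corrected score both differing from the plate sample mean at a set confidence after two filtering rounds, in either direction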;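 note: slope of fluorescence scaled to starting intensity during 10 to 20 s after thallium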
ROMK primary = human ROMK K+ channel modulation, primary screen | P48048 | Tet-inducible ROMK, thallium flux fluorescence; actives lie on both sides | B-score at 10 µM | 130,000 tested, 2% active;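 active = signal ratio slope over the read window, or its plate-corrected B-score, at least 3 SD from the plate mean, either direction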;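 note: B-score of the F/F0 ratio slope over 7 to 12 s after thallium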
p47phox inh = p47phox (human) inhibition; 220,000 tested, 0.53% active; inhibition, % at 24.7 µM; p47phox/p22phox peptide binding, fluorescence polarization, 2 h; P14598; AID 1274;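 active = inhibition above about 30%, limit read from the data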
KCC2 sec1 = KCC2 (human) modulation, secondary assay | shares compounds with KCC2 mod | HEK293-KCC2, thallium flux, FluoZin2 fluorescence; stronger effect = higher value | normalised thallium flux (F/F0 slope) at 10 µM | 3,700 tested, 15% active | AID 1713;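 active = thallium flux slope above the same plate's solvent-only control mean plus 3 SD; inconclusive = the two replicate wells disagree; inactive = no significant difference from solvent-only control wells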
KCC2 bumet counter = thallium flux persisting under bumetanide in KCC2 cells, counter-screen secondary assay; normalized thallium flux at 10 µM; AID 1714; 3,700 tested, 49% active; shares compounds with KCC2 mod; HEK293-KCC2 + bumetanide/ouabain, thallium flux FluoZin2; stronger effect = higher value;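 active = thallium entry rate above the same plate's blocked-transporter control wells by more than 3 SD; inconclusive = the two repeat wells disagree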;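 note: raw slope of fluorescence over initial fluorescence between 10 and 20 s after thallium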
KCC2 sec2 = confirmation of human KCC2 transport modulators; normalized thallium flux at 10 µM; 3,700 tested, 23% active; shares compounds with KCC2 mod; HEK293-KCC2, thallium flux FluoZin2 fluorescence; actives lie on both sides; F/F0 rise rate, 10–20 s post-thallium; AID 1715;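 active = thallium flux slope more than 3 SD above or below the plate's solvent-only control mean, mostly below; inconclusive = the two repeat wells disagreed; inactive = no significant shift from solvent-only controls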
HEK counter1 = parental HEK flux effect, counter-screen; AID 1716; shares compounds with KCC2 mod; HEK293 parental cells, thallium flux FluoZin2, ouabain; baseline-ratio fluorescence slope, 10–20 s after thallium; thallium flux rate (normalised fluorescence) at 10 µM; 3,700 tested, 46% active;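 active = thallium flux rate significantly above the same plate's solvent-only control wells, beyond their mean plus 3 SD; inconclusive = the two replicate wells gave conflicting results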
KCC2 ouabain = modulates human KCC2 on retest with ouabain; shares compounds with KCC2 mod; HEK293-KCC2, thallium flux FluoZin2 fluorescence; bidirectional: low = inhibitor, high = activator; raw Tl+ flux slope (below DMSO = inhibition, above = activation) at 10 µM; 3,700 tested, 48% active;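 active = thallium flux slope beyond 3 SD from same-plate DMSO control mean in most replicates, usually higher, sometimes lower; inconclusive = repeat tests gave conflicting results; inactive = no significant difference from controls in most replicates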;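 note: slope of initial-normalized fluorescence between seconds 10 and 20 after thallium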
HEK293 Tl flux2 = counter-screen for KCC2 modulators: effect in parental HEK293 cells; shares compounds with KCC2 mod; thallium flux FluoZin-2 fluorescence slope; thallium flux slope at 10 µM; 3,700 tested, 33% active;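 active = thallium flux slope above the same plate's solvent-control mean plus 3 SD in both duplicate wells; inconclusive = duplicate wells that disagreed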;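 note: run without ouabain in cells lacking the KCC2 cotransporter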
Numbers stand for hits; - = inactive; ? = inconclusive; . = not tested or not shown.

SMILES	14-3-3 Bad inh	WT yeast gro inh	RBBP9 inhibitor	KCC2 mod	ROMK primary	p47phox inh	KCC2 sec1	KCC2 bumet counter	KCC2 sec2	HEK counter1	KCC2 ouabain	HEK293 Tl flux2
Cc1ccccc1Nc1nnc(SCc2cc(=O)n3ccsc3n2)s1	-	-	-	-4.9	.	-	-	-	-	-	?	-
Cc1cccc(-c2n[nH]c(=S)n2/N=C/c2ccc(C)s2)c1	-	-	-	13	-	-	-	0.031	-	0.016	-	0.012
O=C(NNS(=O)(=O)c1ccc(F)cc1)C1CCN(Cc2cccc(F)c2)CC1	-	-	-	-	-	-	.	.	.	.	.	.
CC1CCc2[nH]nc(C(=O)O)c2C1 (stereo unspecified)	-	-	-	-	.	-	.	.	.	.	.	.
O=C1NC[C@@H](Cc2cccc3ccccc23)N(CCc2cc(C(F)(F)F)cc(C(F)(F)F)c2)C1=O	-	.	.	-3.95	.	-	-	-	0.0248	-	-	-
O=C(NC(=S)Nc1ccccn1)c1cccc([N+](=O)[O-])c1	-	.	-	8	-	-	?	0.042	-	0.014	-	0.013
O=C(N/N=C/c1ccncc1)c1nn(Cc2ccccc2)c(=O)c2ccccc12	-	-	-	-	-	-	.	.	.	.	.	.
S=c1[nH]c2ccccc2n2cccc12	-	.	-	21.8	.	-	0.017	0.0867	?	0.0281	0.0477	0.0175
Cc1cccc(NC(=S)NCC(c2cccnc2)N(C)C)c1C (stereo unspecified)	-	-	-	-	-	-	.	.	.	.	.	.
COc1ccc(-c2cnc(N)nc2-c2ccc(OC)cc2O)cc1	-	-	-	.	-	-	.	.	.	.	.	.
O=C(NC(=S)NN1CCCCC1c1cccnc1)c1ccc(Br)cc1 (stereo unspecified)	-	.	-	65	.	-	0.0333	0.0994	0.0461	0.0398	0.0665	0.02
COc1ccc(/C=C(\NC(=O)c2ccc(C)cc2)C(=O)Nc2c(C)n(C)n(-c3ccccc3)c2=O)cc1	-	-	-	-	-	-	.	.	.	.	.	.
CCCCCCC(=O)NNC(=O)c1c(O)c2ccccc2n(CCC)c1=O	-	-	-	-	-	-	.	.	.	.	.	.
COc1ccc(OCC(=O)NC(=S)N2CCCc3ccccc32)cc1	-	-	-	24	-	-	0.021	0.037	-	0.021	0.029	0.021
CC(N)c1ccc(Cl)cc1Cl (stereo unspecified)	-	-	-	-	.	-	.	.	.	.	.	.
Cc1cccc(NC(=S)NNC(=O)COc2ccc(Cl)cc2Cl)c1	-	63	-	6.5	.	-	-	0.16	-	0.028	0.053	0.013
Cn1c(NC(=S)Nc2ccccc2)nc2ccccc21	-	-	-	7.44	-	-	?	0.0638	-	0.0229	0.0426	0.0142
O=C(COc1ccc(Cl)cc1)Nc1nnc(-c2ccc3c(c2)CCCC3)o1	-	-	-	6.24	.	-	?	0.0205	-	?	0.0321	?
CCOC(=O)c1nc(C)sc1-c1ccnn1S(=O)(=O)c1cccc(Cl)c1	-	.	-	-	.	-	.	.	.	.	.	.
C/C(Cl)=C\Cn1c(O)c(N=NC(N)=S)c2cc(Br)ccc21	-	-	-	35.6	-	-	-	0.0289	0.0543	0.0425	0.0622	0.0295
Cc1[nH]nc(-c2ccc(O)cc2O)c1Oc1ccccc1	-	-	-	-	-	-	.	.	.	.	.	.
COc1ccccc1-c1cc(C(=O)N2CCCc3ccccc32)no1	-	-	-	-3.9	-	-	-	-	-	?	0.016	-
CCCCCCC(=O)NNC(=O)c1c(O)c2ccccc2n(CC)c1=O	-	-	-	5.6	-	-	-	0.017	-	0.017	0.025	0.016
Fc1ccc(-c2[nH]ncc2CN(CC2CCC2)CC2CCCO2)c(F)c1 (stereo unspecified)	-	-	-	-	-	-	.	.	.	.	.	.
COC(=O)c1c(NC(=S)Nc2ccccc2Cl)sc(C)c1C	-	-	-	6.3	.	-	0.013	0.022	-	0.014	?	0.012
SMILES	14-3-3 Bad inh	WT yeast gro inh	RBBP9 inhibitor	KCC2 mod	ROMK primary	p47phox inh	KCC2 sec1	KCC2 bumet counter	KCC2 sec2	HEK counter1	KCC2 ouabain	HEK293 Tl flux2
Oc1ccc(-c2n[nH]c(=S)n2Cc2ccccc2)cc1	-	-	-	-	-	-	.	.	.	.	.	.
COc1ccc(CCNC(=S)NC(=O)c2cccc(Cl)c2)cc1OC	-	.	-	4.5	.	-	-	0.032	-	0.012	-	?
O=C(CSc1nc2c(c(=O)n1-c1ccccc1)SCC2)N1CCN(c2ccccc2)CC1	-	-	-	-7.6	.	-	-	-	-	-	0.012	?
CCOC(=O)c1oc2nc3c(cc2c1N)CCCC3	-	.	-	-	.	-	.	.	.	.	.	.
Cc1ccc(CCc2nnc(SCC(=O)Nc3cc(Cl)ccc3Cl)n2-c2ccccc2)o1	-	61	-	-4.7	-	-	-	-	-	-	-	-
CC(=O)N1CCc2ccc(S(=O)(=O)Nc3ccccc3Cl)cc21	-	-	-	-	-	-	.	.	.	.	.	.
CCC(=O)c1ccc(N2CCN(C(=O)Cc3ccccc3)CC2)c(F)c1	-	-	-	-	.	-	.	.	.	.	.	.
CN=c1scc(-c2ccc(F)cc2)n1/N=C/c1ccc(O)c(O)c1	-	-	-	-4.19	-	-	-	-	0.0231	-	0.0147	?
Cc1ccc(S(=O)(=O)NC(C)C(=O)NC2CCCCCC2)cc1 (stereo unspecified)	-	-	-	-	-	-	.	.	.	.	.	.
CC1(C)Cc2c(C#N)c(N3CCN(C(=O)c4ccco4)CC3)nc(Cc3ccccc3)c2CO1	-	-	-	.	-	-	-	-	-	?	0.017	-
CCC(=O)N(CCC(Cc1ccccc1)c1ccco1)Cc1ccco1 (stereo unspecified)	-	-	-	-3.9	-	-	-	0.0026	-	0.0046	0.013	0.0069
Cc1ccc(C(=O)n2nc(C#N)c(C#N)c2N)cc1	-	.	-	-	-	-	.	.	.	.	.	.
COc1ccc(CNC(=O)c2ccc3c(c2)NC(=O)C(C)S3)cc1 (stereo unspecified)	-	.	-	-	.	-	.	.	.	.	.	.
Cc1cc2c(ncn2Cc2ccccc2)c(N)c1C	-	-	-	-	-	-	.	.	.	.	.	.
